TAAR1 agonist – human TAAR1 agonists, primary screen, Fluo-8 calcium fluorescence, CHO RD-HGA16 cells. Trace amine-associated receptor 1 (Homo sapiens), Q96RJ0. vehicle wells 0%, saturating PEA agonist 100%. activation, % at 3 µM. hit rate 0.99% among 360,000. AID 624467, 2012;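 active means activation above the mean activation of all test compounds in the run plus 3 SD, cut at about 38% in these data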
Target sequence (Q96RJ0 whole entry, looked up): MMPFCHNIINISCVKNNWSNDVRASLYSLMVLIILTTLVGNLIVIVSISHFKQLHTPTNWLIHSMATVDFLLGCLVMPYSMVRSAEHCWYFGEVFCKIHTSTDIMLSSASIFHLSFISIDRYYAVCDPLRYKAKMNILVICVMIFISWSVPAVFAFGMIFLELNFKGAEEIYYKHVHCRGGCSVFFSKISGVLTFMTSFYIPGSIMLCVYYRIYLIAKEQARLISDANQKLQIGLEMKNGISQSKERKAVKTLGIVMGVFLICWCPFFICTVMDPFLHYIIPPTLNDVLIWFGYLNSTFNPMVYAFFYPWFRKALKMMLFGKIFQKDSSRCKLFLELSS
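Test system: RD-HGA16 (CHO) cells co-expressing Gα16 and hTAAR1; dosing: one-point dosing at 3 µM (nominal); timing: 17-24 h seeding, 75 min 37 °C dye, 30 min RT; signal: kinetic Fluo-8 calcium fluorescence; read-out basis: % activation relative to PEA EC100 response; controls: DMSO and PEA EC100; replicates: n 1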
TAAR1 antag – human TAAR1 antagonists, primary screen, Fluo-8 calcium fluorescence, CHO RD-HGA16 cells; Trace amine-associated receptor 1 (Homo sapiens), Q96RJ0; antagonist; inhibition, % at 3 µM; hit rate 1.5% among 360,000; AID 624466, 2012;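 active means inhibition above a per-plate cutoff, the mean inhibition of test compounds on that plate plus 3 SD, cut at about 49% in these data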;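 further: 0% = DMSO plus EC80 beta-PEA response and 100% = DMSO alone without agonist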
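Test system: CHO RD-HGA16 cells bearing hTAAR1 | Reagent: β-PEA, EC80 | Compound dosing: 3 µM, single point | Schedule: Dye loading 75 min at 37 °C, then 30 min room temperature | Signal: Calcium fluorescence with Fluo-8 | Evaluation: Percent inhibition of PEA-evoked calcium signal, max/basal emission ratio | Control set: DMSO-only wells and EC80 β-PEA-stimulated wells | Repeats: Singlicate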
GPR7 antag – GPR7 receptor antagonists, primary screen, cell-based, fluorescence, single concentration; Neuropeptides B/W receptor type 1 (Homo sapiens), P48145; inhibition, % at 4.4 µM; hit rate 1.1% among 290,000; GPR7-expressing cells, fluorescence antagonist assay; AID 1861, 2009; in the data active means inhibition above about 16%, passing the limit was not always enough;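 further: cells stimulated with the agonist NPW; 0% = agonist with vehicle and 100% = vehicle without agonist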
OX1R antag-1 – OX1R (HCRTR1) antagonists, primary screen, fluorescence, CHO/OX1R cells, Fluo-8 calcium, orexin A; Orexin/Hypocretin receptor type 1 (Homo sapiens), O43613; Fluo-8 calcium fluorescence; inhibition, % at 5 µM; hit rate 0.43% among 330,000; AID 434989, 2010;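 active means inhibition above its plate's threshold, mean inhibition of all tested compounds on the plate plus 3 SD, cut at about 37% in these data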;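 further: 0% = orexin A challenge wells and 100% = SB-334867-A antagonist wells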
CHO parental Ca – ATP-evoked calcium signal inhibitors, parental CHO, primary screen, counter-screen for OX1R antagonist project, cell-based, fluorescence, Fluo-8 calcium dye | parental CHO-K1, ATP-induced calcium, Fluo-8 fluorescence | inhibition, % at 5.6 µM | hit rate 0.63% among 330,000;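 active means inhibition above that plate's mean sample inhibition plus 3 SD, cut at about 26% in these data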;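 further: 0% = ATP-challenged DMSO wells and 100% = DMSO wells without ATP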
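Measured by: calcium-sensitive Fluo-8 fluorescence / Test system: CHO parental line / Controls: ATP-challenged DMSO wells low, unchallenged DMSO wells high / Measure: % inhibition / Compound: single nominal dose of 5.6 µM per compound / Replicates: single well per compound, no replicates / Reagent: ATP as calcium-mobilizing challenge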
OX1R antag-2 – antagonists of human orexin 1 receptor (OX1R) | Orexin/Hypocretin receptor type 1 (Homo sapiens), O43613 | inhibition, % at 6.6 µM | OX1R-expressing cells, FRET antagonist read-out | hit rate 1.8% among 330,000; in the data active means inhibition mostly above about 38%, no sharp cut-off; inactive means mostly below about 40%;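 further: 0% = agonist challenge alone and 100% = reference antagonist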
An asterisk follows results filed as active; / = not tested or not shown. The list is not random: actives were taken first. Their share in the collection is about 4.5%.

SMILES	TAAR1 agonist	TAAR1 antag	GPR7 antag	OX1R antag-1	CHO parental Ca	OX1R antag-2
Nc1sc(-c2ccccc2)cc1C(=O)NCCN1CCOCC1	1	-12	/	/	/	/
COc1cccc(S(=O)(=O)NCc2ccc(C(=O)Nc3ccc(Cl)c(Cl)c3)cc2)c1	8	32	-17	35	42*	47
Nc1ncc(Br)cc1S(=O)(=O)Nc1cc(C(F)(F)F)cc(C(F)(F)F)c1	4	-28	20	25	25	85*
NC(=O)c1ccc(SCC(=O)OCC(=O)N2CCCCC2)c([N+](=O)[O-])c1	1	-29	/	-3	22	63*
O=C(CN1CCN(C(=O)C2COc3ccccc3O2)CC1)Nc1ccccc1 (stereo unspecified)	1	-25	2	-18	-8	2
Cc1ccc(CNc2ccc3c(c2)ncn3C(C)(C)C)cc1	2	2	4	-15	-13	32
COc1cc2c(cc1NC(=O)C(c1ccccc1)c1ccccc1)CCCC2	10	16	-7	36	32*	21
NC(Cc1ccccc1)c1csc(Nc2ccc(C(=O)c3ccccc3)cc2)n1 (stereo unspecified)	54*	27	/	/	/	/
Oc1ccccc1CNCC12CC3CC(CC(C3)C1)C2	3	-10	0	-14	-12	-2
CCOc1cc2c(cc1C=O)OC(C)C2 (stereo unspecified)	1	-18	-8	-4	10	21
COC(=O)C(C(=O)OC)C(C)C(C(=O)OC)C(=O)OC	9	-4	-5	0	-2	15
COc1ccc(NC(=O)Nc2cccc3c2O[C@H](CN(C)C(=O)Nc2ccccc2)[C@@H](C)CN([C@H](C)CO)C3=O)cc1	8	37	/	-13	-9	0
CCOc1ccc(C(=O)NCc2ccccc2OC)cc1	1	2	-4	-3	-2	12
COc1ccc(-c2cc(C(=O)Nc3ccc(F)cc3F)no2)cc1	5	-13	-2	-27	2	1
CCn1c(SCC(=O)NCc2ccc3c(c2)OCO3)nnc1-c1cccs1	7	10	-2	7	-13	6
N=c1c(C(=O)NCC2CCCO2)cc2c(=O)n3ccccc3nc2n1Cc1ccc(Cl)cc1 (stereo unspecified)	0	-29	14	-12	-3	39
COc1ccc2nc(Cl)c(/C=N/Nc3ccccn3)cc2c1	4	-19	-12	-24	-18	26
O=C(CN1CCN(S(=O)(=O)c2ccccc2C(F)(F)F)CC1)NCc1cccs1	2	-9	/	-6	-14	7
Cc1ccc(Cl)cc1N1CCN(C(=O)CCS(=O)(=O)c2ccc3c(c2)NC(=O)CO3)CC1	16	63*	-4	17	-11	17
Cc1nc(N(C)Cc2ccccc2)c2nnn(Cc3ccccc3)c2n1	1	-2	-6	-47	-34	25
O=C(O)c1cc(-c2ccc3c(c2)OCO3)nc2ccc(Cl)cc12	0	-26	-5	-2	4	42
CC(Oc1cccnc1[N+](=O)[O-])C(=O)Nc1ccc(Cl)cn1 (stereo unspecified)	3	-17	/	-4	-14	7
NC1CCN(c2cccc(Cl)n2)CC1	/	/	/	-18	-8	6
Cc1cc(N2CCC(C)CC2)nc(SCC(=O)c2ccccc2)n1	20	54*	6	-30	-3	25
O=C(C1CCCN(S(=O)(=O)c2ccc(F)cc2)C1)N1CCOCC1 (stereo unspecified)	2	15	/	/	/	/
Oc1c(Br)cc(/C=N/NC(=S)NCc2ccco2)cc1Br	4	-21	1	-2	-5	37*
CNS(=O)(=O)c1cc(Nc2ncnc3sccc23)ccc1C	5	7	9	19	4	63*
O=C1C=C(Nc2ccc(F)cc2)c2ccccc2C1=O	4	-1	/	-9	-3	50*

Screening data (PubChem BioAssay)
